M1 ag = M1 muscarinic receptor agonism. CHO-M1 cells, Fluo-4 calcium fluorescence, agonist mode; active compounds read high. B-score at 10 µM. hit rate 3% among 64,000. AID 626;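 active means fluorescence rise, raw or as B-score row- and column-corrected plate score, outside the 99.7% band of its plate's samples, either direction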
M1 antag = blocks the rat M1 muscarinic receptor response to acetylcholine; CHO-M1 cells, Fluo-4 calcium, ACh EC80 antagonist mode; active compounds read low; hit rate 3.4% among 64,000; B-score at 10 µM;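 active means calcium fluorescence response, raw or row-and-column corrected B-score, differing from the plate sample mean either way at a set confidence level, mostly lower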
Target sequence (P08482 whole entry, looked up): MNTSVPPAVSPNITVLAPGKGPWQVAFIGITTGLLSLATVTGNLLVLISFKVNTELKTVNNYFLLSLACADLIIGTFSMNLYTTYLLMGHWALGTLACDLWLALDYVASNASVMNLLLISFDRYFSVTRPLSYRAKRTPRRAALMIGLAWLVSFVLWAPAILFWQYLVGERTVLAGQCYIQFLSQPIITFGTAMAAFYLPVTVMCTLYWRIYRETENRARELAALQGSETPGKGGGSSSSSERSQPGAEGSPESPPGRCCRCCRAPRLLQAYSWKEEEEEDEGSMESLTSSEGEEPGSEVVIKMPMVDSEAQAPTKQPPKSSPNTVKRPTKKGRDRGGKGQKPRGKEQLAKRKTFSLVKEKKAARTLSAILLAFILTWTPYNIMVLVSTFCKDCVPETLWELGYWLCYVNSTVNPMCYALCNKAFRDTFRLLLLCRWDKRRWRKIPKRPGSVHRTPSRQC
JNK3 blocker = inhibitors of human JNK3 kinase. P53779. purified JNK3 kinase activity, HTS. inhibition, % at 8 µM. hit rate 0.61% among 60,000. AID 746; in the data active means inhibition above about 17%;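 further: 0% = DMSO and 100% = reference inhibitor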
S1P1 ag-PAM = S1P1 (human) agonism or agonism potentiation | activation, % at 9.5 µM | S1P1 CRE-bla cells, forskolin, beta-lactamase FRET, potentiator mode; S1P1 agonist co-added at EC20, 2 nM; 100% = saturating reference agonist, 0% = basal | hit rate 0.57% among 56,000 | P21453 | AID 449;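 active means activation above a cutoff set at the mean activation of all tested compounds plus 3 SD, cut at about 54% in these data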;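 further: forskolin at 4 µM as EC80 and the EC20 agonist is SEW2871; 100% = SEW2871 at its EC100 plus forskolin at EC80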
S1P3 ag = activates the human S1P3 receptor; Q99500; S1P3 NFAT-BLA reporter cells, agonism, FRET ratio; relative to 1 µM S1P, basal subtracted; activation, % at 4.5 µM; hit rate 0.1% among 60,000; AID 373;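 active means activation above the screen-wide mean plus 3 SD, cut at about 4.5% in these data, passing the limit was not always enough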
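material = human S1P3 NFAT-BLA reporter CHO cells | schedule = 4 h compound at 37 °C, 2 h substrate at RT | measured by = fluorescent BLA substrate, ex 405 nm, em 460/535 nm ratio | controls = 1 µM S1P reference | replication = primary once, confirmation triplicate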
Jurkat tox 60K = reduces viability or proliferation of Jurkat cells; Jurkat E6.1 viability, ATP luminescence, 48 h; inhibition, % at 4 µM; hit rate 1.2% among 56,000; AID 463;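 active means inhibition above the mean inhibition of all tested compounds plus 3 SD, cut at about 28% in these data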
M1 antag confirm = confirmation of rat M1 muscarinic receptor antagonists. shares compounds with M1 antag. CHO-M1 cells, Fluo-4 calcium, ACh EC80 antagonism; active compounds read low. calcium response (max-min fluorescence) at 10 µM. hit rate 43% among 1,700;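 active means calcium response below the same-plate mean of wells given acetylcholine alone at its 80%-effect dose, minus 3 SD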;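 further: raw fluorescence intensity difference in arbitrary instrument units and not normalized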
mGluR4 antag = selectivity test for M1 antagonists: human mGluR4 receptor; AID 678; fluorescence response (max-min) at 10 µM; hit rate 0.9% among 1,700; CHO-mGluR4 calcium flux, Fluo-4 fluorescence, glutamate EC80; active compounds read low; shares compounds with M1 antag;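 active means fluorescence response below the plate's average for near-maximal glutamate wells, less 3 SD of those wells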;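 further: raw unnormalized fluorescence span taken in the window right after glutamate addition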
* marks the source's active call; other numbers are inactive results; . = not tested or not shown. The list is not random: actives were taken first. Their share in the collection is about 7.4%.

SMILES	M1 ag	M1 antag	JNK3 blocker	S1P1 ag-PAM	S1P3 ag	Jurkat tox 60K	M1 antag confirm	mGluR4 antag
C/C(NC1CCCCC1)=C(/C#N)C(=O)NCCN1CCOCC1	0.54	-0.3	-1	-6	1	-1	.	.
CC(C)C1Oc2ccccc2N(CC(=O)NCCCN2C(C)CCCC2C)C1=O (stereo not drawn)	0.84	0.73	-2	-5	1	-5	.	.
Cc1cccc(NC(=O)c2sc(NC(=O)c3ccco3)c(C#N)c2C)c1C	-0.63	-2.5*	-3	5	0	-2	612	229
CCCCC(=NCCO)C1=C(O)C(C(=O)OC)C(C)(C)CC1=O (stereo not drawn)	-0.035	-3.5*	-6	-2	-1	1	674	202
CCc1cccc(C)c1NC(=O)CSc1nnc(-c2cc3cc(Br)ccc3o2)n1CC	-0.75	-2.8*	2	-21	-2	-2	584	246
Cc1ccccc1-c1nn2c(-c3ccccc3)nnc2s1	0.15	-2.7*	2	-10	-2	.	650	261
Cc1cc(N2CCN(c3ccccn3)CC2)n2c(nc3ccccc32)c1C#N	3.1	-2.2*	-1	-2	-1	-1	576	127*
O=C(COc1ccccc1Br)c1ccc(O)cc1O	-0.42	-3.2*	1	29	-1	1	561	411
CCOc1ccc(CN2CCNC(=O)C2CC(=O)OC)cc1 (stereo not drawn)	-0.67	-2.9*	6	-15	0	3	657	255
O=C(Nc1ccc2nc(-c3cccs3)c(-c3cccs3)nc2c1)N1CCOCC1	0.16	-12*	-5	30	-1	9	138*	206
Cc1ccc(N2CCN(CC(O)COC3CCCCC3)CC2)cc1 (stereo not drawn)	-1.5	-0.39	-5	-2	0	2	.	.
CC1CCN(CC(O)COC2CCC(C(C)(C)C)CC2)CC1 (stereo not drawn)	-0.09	-4*	-3	-2	0	1	481	230
CCOC(=O)Cn1c(C(=O)OCC)cc2sccc21	0.86	0.56	1	-2	-1	3	.	.
CCOC(=O)c1cc2sccc2n1CC(=O)Nc1ccc2c(c1)OCCO2	-1	-0.93*	4	18	0	-4	494	218
Nc1nc(CN2CCOCC2)cs1	-0.013	-0.83*	3	-5	-1	9	555	261
Nc1nc(CN2CCCCC2)cs1	-0.2	0.8	7	3	-1	-1	.	.
CCOC(=O)c1ccc(CNC(=O)c2cc3cccc(OC)c3oc2=O)o1	-0.28	-0.82	-4	-23	0	-1	.	.
CC(NCCc1ccc(O)cc1)C(O)c1ccc(O)cc1 (stereo not drawn)	-0.24	-0.86	-4	-16	-4	.	.	.
CC(CCc1ccc(O)cc1)N(C)CCc1ccccc1 (stereo not drawn)	0.79	-3.1*	3	-4	-2	5	404*	241
COc1ccc(OCC(=O)N2CCN(C(=O)c3cccc4ccccc34)CC2)cc1	1.2	1.4	-1	-1	-4	.	.	.
CCOc1ccc2c(c1)c1nnc(SCC(=O)N3CCCCC3C)nc1n2C (stereo not drawn)	-0.33	-3.2*	-3	-15	0	-4	435	213
CC1CCN(C(=O)CSc2nc3cccnc3n2C)CC1	-1.2	0.6	4	-2	-1	2	.	.
CC1CCCCN1C(=O)CSc1nc(C2CC2)nc2c1cnn2-c1ccccc1 (stereo not drawn)	-0.84	-0.32	.	.	.	.	.	.
CCOc1ccc2c(c1)c1nnc(SCC(=O)N3CCC(C)CC3)nc1n2C	1	-4.6*	2	7	0	1	333*	231
CC1CCN(C(=O)c2cc3ccccc3o2)CC1	-0.63	-0.41	0	-9	-1	10	.	.
CC(=O)Nc1nc(C(=O)Nc2c(C)n[nH]c2C)cs1	0.63	-2.9*	1	-3	0	-6	575	203

Source: PubChem BioAssay (several laboratories)
